# Screens (PubChem)
# INS promoter act: TRM-6 insulin promoter activation; TRM-6 cells, insulin promoter eGFP reporter, imaging; plate-scaled: unstimulated 0, stimulated control 100; activation, % at 2 µM; 130,000 tested, 0.81% active;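 active means activation at 2 µM above a set limit, confirmed on inspection of the cell images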;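 further: share of cells whose green reporter signal exceeds an intensity cutoff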
#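 material = TRM-6 human fetal islet cells, insulin promoter–eGFP reporter | input = 1,000 TRM-6 cells seeded per well | benchmarks = stimulated versus unstimulated wells as plate controls | measured by = automated fluorescence imaging of paraformaldehyde-fixed, Hoechst-counterstained cells, green channel | schedule = compound exposure 48 h, 37 °C | reagent = tamoxifen at 0.75 µM added at seeding for reporter induction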
# Hits are given with their value; i = inactive; [ ] = another dose, or the depositor's remark. Shown is part of a subset that was picked to be rich in hits.
SMILES,INS promoter act
Cc1ccccc1OCCCC(=O)Nc1ccc2c(c1)OCO2,i
C=CCN(C)NC(=S)Nc1ccccc1,i
CC(C)NC(=O)/C=C/C(=O)O,i
COCC(C)NC(=O)NC(=O)c1ccc(Cl)cc1 (configuration not stated),77.4
CCCSc1nnc(CN2CCOCC2)n1C,419
O=C(CN1CCN(C(=O)c2c(F)cccc2F)CC1)Nc1ccccc1F,i
CC(C)CN1C(=O)/C(=C/c2cccs2)NC1=S,431
Cc1ccc(NCc2nnc(SCC(=O)Nc3nnc(C)s3)n2C)cc1,i
Cc1ccc(C(=O)Nc2ccc3c(c2)OCO3)cc1,i
CCN1C(C)=C(C)S/C1=C1\SC(=S)N(N)C1=O,i
Cc1nnc(-c2cnn(C)c2N)n1Cc1ccc2c(c1)OCO2,i
O=C(NCc1cccnc1)c1cc(-c2ccccc2)on1,i
Cc1ccc(NC(=S)N/C(=N/S(=O)(=O)c2ccccc2)c2ccccc2)cc1,i
CCOc1ccc(CNC(=S)N/N=C\c2ccc([N+](=O)[O-])cc2)cc1,i
C/C(=N\n1cnnc1)c1ccc(C#N)cc1,i
COc1ccc(Br)cc1C(=O)Nc1ccc(N2CCN(S(C)(=O)=O)CC2)cc1,i
NC(=O)C1(N2CCCCC2)CCN(CC(=O)Nc2ccccc2-c2ccccc2)CC1,i
CCOP(=O)(O)c1ccccc1OCCCCCOc1ccccc1P(=O)(O)OCC,i
Cc1nc2ccc(NC(=O)CCS(=O)(=O)c3ccc(Cl)cc3)cc2s1,i
O=C(Nc1cc(C(F)(F)F)ccc1-n1cncn1)c1ccc(-c2ccccc2)cc1,78
C#CCN1C(=O)S/C(=C/C=C/c2ccc(N(C)C)cc2)C1=O,270
Cc1c(NC(N)=O)c(=O)n(-c2ccccc2)n1C,247.6
Cn1c(=O)oc2cc(S(=O)(=O)NCCC(=O)N3CCc4ccccc4C3)ccc21,i
CC(=O)N(C)C1(c2nnnn2CCOC(=O)Nc2cccc3ccccc23)CCCC1,i
COc1ccc(C(C)=O)cc1COC(=O)CNC(=O)c1cc(C)cc(C)c1,i
SMILES,INS promoter act
Oc1c(Cl)cc(Cl)c2cccnc12,i
Cc1cc(Oc2nnnn2-c2ccccc2)ccc1Cl,i
C=C(C)CC(NCCc1ccccc1)c1ccco1 (configuration not stated),669.2[fluoresces]
C=CCNS(=O)(=O)c1ccc2c(c1)n(C)c(=O)n2C,i
COC(=O)CSc1nc(-c2ccccc2)nc2ccccc12,i
COc1ccc(CCn2ccc(O)c(Cc3c(F)cccc3Cl)c2=O)cc1OC,i
Cn1c(CCc2ccccc2)nnc1SCC(=O)N1CCOCC1,i
CCOc1ccc(OCCN2CCCCC2)cc1,i
COC(=O)c1ccc(COC(=O)CNS(=O)(=O)c2ccc(C)cc2)cc1,i
COc1cccc(-c2nnc(SCC(N)=O)n2-c2ccc(Cl)cc2)c1,i
CC(=O)N1N=C(c2ccccc2)OC1c1ccc([N+](=O)[O-])s1 (configuration not stated),i
CCS(=O)(=O)c1ccc(N=Nc2ccc(O)c3ncccc23)c(OC)c1,625
O=C(N/C(=C/c1cccs1)C(=O)N1CCOCC1)c1ccccc1,i
Cc1cc(NC(=O)CN2CCC(C)CC2)no1,i
CC(C)Cc1ccc(C(C)C(=O)O)cc1 (configuration not stated),i
CCN(CC)S(=O)(=O)c1ccc(Cl)c(C(=O)OC)c1,i
COC(=O)C(NC(=O)CNS(=O)(=O)c1ccc(Br)cc1)c1ccccc1 (configuration not stated),275
O=C(Nc1cccnc1)c1cn(-c2ccccc2)nc1-c1cccs1,i
CC(c1nnc(SCC(=O)N2CCc3ccccc32)n1-c1ccc(Cl)cc1)N(C)C (configuration not stated),i
Cc1nc2ccc([N+](=O)[O-])cc2s1,i
CC(=O)c1c(C)[nH]c(C(=O)NCc2cccc(Cl)c2)c1C,i
COc1ccc(OC)c(-c2c(C#N)c(N)nc3c2c(=O)nc2sccn23)c1,i
CCC(C)NS(=O)(=O)c1ccc(OCC(=O)NCc2cccnc2)cc1 (configuration not stated),i
O=C(Nc1nccs1)c1cccc(S(=O)(=O)N2CCCCC2)c1,i
C=CCn1c(SCC(=O)NC2CCCCC2)nnc1-c1ccc(OC)cc1,i
O=C(CCc1nc2ccccc2c(=O)[nH]1)OCC(=O)c1ccc(C2CCCCC2)cc1,i
CC(C)(C)OC(=O)N1CCCC1C(=O)NCCc1ccccc1 (configuration not stated),i
CCCN1C(=O)c2ccc(C(=O)Nc3nccs3)cc2C1=O,475.0
O=C(CCn1cnnn1)Nc1ccc(Cl)c(Cl)c1,i
O=C(O)CCn1nnc(-c2cccs2)n1,i
